Experimental data: ChEMBL document CHEMBL1165965, “Synthesis and structure-activity relationships of 1,2,3,4-tetrahydropyrido[2,3-b]pyrazines as potent and selective inhibitors of the anaplastic lymphoma kinase” (Bioorg Med Chem, 2010)

What was measured:
[1] = biological target: Calcium/calmodulin-dependent protein kinase type II subunit alpha (Homo sapiens) (UniProt Q9UQM7); experiment: Inhibition of CAMK2A at 1 uM
Procedure, shortened: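 Ambit KINOMEscan screen at a single concentration across a 250–400 kinase panel, recorded as percent inhibition. Selectivity was expressed as S(90), the fraction of kinases inhibited >90%.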

[2] = biological target: Insulin receptor (Homo sapiens) (UniProt P06213); experiment: Inhibition of INSR at 1 uM
Procedure, shortened: (§1)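 Single-concentration screen on the Ambit KINOMEscan platform, run against a panel of 250–400 kinases. Per-kinase inhibition was also summarized as S(90), the fraction of kinases inhibited by more than 90%.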

[3] = biological target: Casein kinase I isoform gamma-1 (Homo sapiens) (UniProt Q9HCP0); experiment: Inhibition of CSNK1G1 at 1 uM
Procedure, shortened: (§2)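 Single-concentration screen using Ambit Bioscience KINOMEscan technology across a panel of 250–400 kinases. Per-kinase inhibition from this screen was summarized as S(90), the fraction of kinases inhibited by more than 90%.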

[4] = biological target: T1, Hormonally up-regulated neu tumor-associated kinase (Homo sapiens) (UniProt P57058); experiment: Inhibition of HUNK at 1 uM
T1 sequence (whole entry): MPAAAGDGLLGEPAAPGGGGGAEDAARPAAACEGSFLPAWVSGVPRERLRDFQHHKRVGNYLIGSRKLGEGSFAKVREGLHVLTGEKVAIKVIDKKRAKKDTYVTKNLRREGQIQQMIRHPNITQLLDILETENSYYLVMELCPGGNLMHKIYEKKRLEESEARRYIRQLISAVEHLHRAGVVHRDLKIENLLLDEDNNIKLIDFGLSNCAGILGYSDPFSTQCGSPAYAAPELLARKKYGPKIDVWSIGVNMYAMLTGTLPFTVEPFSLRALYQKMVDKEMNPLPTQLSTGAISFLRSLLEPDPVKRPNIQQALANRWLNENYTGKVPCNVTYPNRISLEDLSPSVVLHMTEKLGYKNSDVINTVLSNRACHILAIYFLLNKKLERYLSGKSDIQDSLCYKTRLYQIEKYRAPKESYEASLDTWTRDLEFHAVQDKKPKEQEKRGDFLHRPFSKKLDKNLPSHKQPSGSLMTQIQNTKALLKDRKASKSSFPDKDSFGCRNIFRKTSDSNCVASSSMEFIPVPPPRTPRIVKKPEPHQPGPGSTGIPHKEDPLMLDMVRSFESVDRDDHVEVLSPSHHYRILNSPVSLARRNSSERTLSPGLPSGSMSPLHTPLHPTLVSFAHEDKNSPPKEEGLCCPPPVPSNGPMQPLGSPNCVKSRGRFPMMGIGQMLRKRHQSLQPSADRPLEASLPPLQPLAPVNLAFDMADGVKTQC

[5] = biological target: T2, Inhibitor of nuclear factor kappa-B kinase subunit epsilon (Homo sapiens) (UniProt Q14164); experiment: Inhibition of IKK-epsilon at 1 uM
T2 sequence (whole entry): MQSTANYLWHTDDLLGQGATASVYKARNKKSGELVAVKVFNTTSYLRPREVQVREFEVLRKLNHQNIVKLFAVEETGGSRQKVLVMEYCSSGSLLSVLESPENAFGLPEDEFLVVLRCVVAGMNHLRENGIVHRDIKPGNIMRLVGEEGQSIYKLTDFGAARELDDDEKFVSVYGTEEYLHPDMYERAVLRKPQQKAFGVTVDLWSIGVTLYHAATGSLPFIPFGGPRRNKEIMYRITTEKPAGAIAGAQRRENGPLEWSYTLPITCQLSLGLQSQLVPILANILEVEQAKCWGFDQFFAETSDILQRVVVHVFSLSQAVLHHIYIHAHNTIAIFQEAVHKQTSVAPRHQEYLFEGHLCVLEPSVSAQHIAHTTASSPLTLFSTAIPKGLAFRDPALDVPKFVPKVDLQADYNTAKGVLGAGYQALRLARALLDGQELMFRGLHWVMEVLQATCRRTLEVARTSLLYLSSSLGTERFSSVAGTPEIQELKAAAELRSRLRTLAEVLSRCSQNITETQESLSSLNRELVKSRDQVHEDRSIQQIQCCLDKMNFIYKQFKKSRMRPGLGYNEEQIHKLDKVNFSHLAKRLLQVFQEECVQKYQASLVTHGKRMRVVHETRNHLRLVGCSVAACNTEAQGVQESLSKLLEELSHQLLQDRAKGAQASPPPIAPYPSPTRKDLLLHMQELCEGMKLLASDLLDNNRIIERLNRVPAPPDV

[6] = biological target: Protein kinase C theta type (Homo sapiens) (UniProt Q04759); experiment: Inhibition of PRKCQ at 1 uM
[7] = tested on: T3, Receptor-type tyrosine-protein kinase FLT3 (Homo sapiens), P36888 [D835Y]; experiment: Inhibition of FLT3 D835Y mutant at 1 uM; procedure, shortened: as §1
T3 sequence (whole entry): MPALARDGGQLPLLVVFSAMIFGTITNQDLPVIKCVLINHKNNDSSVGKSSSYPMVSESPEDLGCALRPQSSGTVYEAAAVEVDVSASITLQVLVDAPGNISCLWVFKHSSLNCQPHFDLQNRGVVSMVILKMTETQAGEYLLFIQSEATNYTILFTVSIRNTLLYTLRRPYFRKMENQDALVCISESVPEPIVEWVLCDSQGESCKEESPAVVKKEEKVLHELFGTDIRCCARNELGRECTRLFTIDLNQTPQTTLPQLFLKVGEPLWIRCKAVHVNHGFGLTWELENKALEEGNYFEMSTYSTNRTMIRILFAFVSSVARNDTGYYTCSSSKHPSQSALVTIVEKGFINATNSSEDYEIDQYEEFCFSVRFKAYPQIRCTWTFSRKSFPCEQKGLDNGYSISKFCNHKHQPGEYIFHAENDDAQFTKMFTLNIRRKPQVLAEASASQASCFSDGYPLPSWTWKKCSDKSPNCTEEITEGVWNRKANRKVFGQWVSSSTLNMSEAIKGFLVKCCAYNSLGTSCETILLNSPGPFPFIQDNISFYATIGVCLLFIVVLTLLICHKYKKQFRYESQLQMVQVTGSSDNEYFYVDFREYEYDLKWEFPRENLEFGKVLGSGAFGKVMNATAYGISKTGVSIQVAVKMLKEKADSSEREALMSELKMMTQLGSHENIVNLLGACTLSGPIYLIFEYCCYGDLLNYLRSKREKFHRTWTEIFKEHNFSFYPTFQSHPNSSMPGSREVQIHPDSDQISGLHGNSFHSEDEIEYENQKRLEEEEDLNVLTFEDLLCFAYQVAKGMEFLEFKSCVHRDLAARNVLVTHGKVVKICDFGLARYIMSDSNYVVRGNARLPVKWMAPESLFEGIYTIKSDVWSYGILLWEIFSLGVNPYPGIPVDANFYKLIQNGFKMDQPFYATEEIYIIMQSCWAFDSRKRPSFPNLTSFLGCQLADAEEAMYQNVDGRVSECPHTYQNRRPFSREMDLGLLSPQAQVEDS

[8] = biological target: Phosphatidylinositol 4-phosphate 5-kinase type-1 alpha (Homo sapiens) (UniProt Q99755); experiment: Inhibition of PIP5K1A at 1 uM
[9] = biological target: Epithelial discoidin domain-containing receptor 1 (Homo sapiens) (UniProt Q08345); experiment: Inhibition of DDR1 at 1 uM; procedure, shortened: as §2
Epithelial discoidin domain-containing receptor 1 (Homo sapiens), sequence (Q08345 whole entry, the tested form may be a part): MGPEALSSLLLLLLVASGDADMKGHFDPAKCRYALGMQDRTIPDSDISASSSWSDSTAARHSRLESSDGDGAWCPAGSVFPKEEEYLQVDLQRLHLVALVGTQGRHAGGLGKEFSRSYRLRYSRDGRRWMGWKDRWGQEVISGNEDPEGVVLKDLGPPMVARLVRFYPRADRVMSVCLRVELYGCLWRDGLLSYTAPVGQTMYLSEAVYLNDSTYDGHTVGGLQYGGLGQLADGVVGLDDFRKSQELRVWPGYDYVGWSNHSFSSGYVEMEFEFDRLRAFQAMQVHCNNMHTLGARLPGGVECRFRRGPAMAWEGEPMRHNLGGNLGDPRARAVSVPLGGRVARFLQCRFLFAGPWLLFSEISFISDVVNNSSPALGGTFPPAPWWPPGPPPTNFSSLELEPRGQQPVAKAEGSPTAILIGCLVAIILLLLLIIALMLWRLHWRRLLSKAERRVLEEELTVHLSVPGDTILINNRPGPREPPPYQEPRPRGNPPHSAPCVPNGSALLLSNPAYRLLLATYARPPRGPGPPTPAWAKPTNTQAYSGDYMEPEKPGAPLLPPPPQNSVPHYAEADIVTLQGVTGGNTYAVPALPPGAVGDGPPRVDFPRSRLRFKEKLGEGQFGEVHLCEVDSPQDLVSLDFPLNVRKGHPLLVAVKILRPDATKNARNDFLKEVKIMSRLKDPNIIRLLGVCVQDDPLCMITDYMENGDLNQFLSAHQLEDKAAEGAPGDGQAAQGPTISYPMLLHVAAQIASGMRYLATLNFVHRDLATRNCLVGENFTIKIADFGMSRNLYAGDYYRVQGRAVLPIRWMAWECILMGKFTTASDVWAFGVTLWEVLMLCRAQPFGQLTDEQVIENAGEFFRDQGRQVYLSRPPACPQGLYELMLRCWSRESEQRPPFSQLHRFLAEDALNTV

Protein kinase C theta type (Homo sapiens), sequence (Q04759 whole entry, looked up): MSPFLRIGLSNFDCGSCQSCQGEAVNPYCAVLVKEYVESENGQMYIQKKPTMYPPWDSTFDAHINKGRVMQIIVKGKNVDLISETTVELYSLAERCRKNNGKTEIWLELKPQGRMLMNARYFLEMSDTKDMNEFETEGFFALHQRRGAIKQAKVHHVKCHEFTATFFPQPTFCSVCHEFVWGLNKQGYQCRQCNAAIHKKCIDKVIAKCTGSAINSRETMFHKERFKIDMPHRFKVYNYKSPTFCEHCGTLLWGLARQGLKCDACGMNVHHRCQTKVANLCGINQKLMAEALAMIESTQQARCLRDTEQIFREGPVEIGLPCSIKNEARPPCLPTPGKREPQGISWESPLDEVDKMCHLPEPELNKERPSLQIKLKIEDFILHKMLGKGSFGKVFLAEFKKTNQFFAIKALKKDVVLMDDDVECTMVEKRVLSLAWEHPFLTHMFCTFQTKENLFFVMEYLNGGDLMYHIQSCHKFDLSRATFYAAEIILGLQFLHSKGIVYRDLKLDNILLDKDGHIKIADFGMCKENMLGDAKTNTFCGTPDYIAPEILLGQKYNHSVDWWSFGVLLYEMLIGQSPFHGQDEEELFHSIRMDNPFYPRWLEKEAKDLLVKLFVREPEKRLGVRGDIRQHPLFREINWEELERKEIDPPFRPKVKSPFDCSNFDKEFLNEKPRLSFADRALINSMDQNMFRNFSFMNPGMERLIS
Casein kinase I isoform gamma-1 (Homo sapiens), sequence (Q9HCP0 whole entry, looked up, canonical isoform): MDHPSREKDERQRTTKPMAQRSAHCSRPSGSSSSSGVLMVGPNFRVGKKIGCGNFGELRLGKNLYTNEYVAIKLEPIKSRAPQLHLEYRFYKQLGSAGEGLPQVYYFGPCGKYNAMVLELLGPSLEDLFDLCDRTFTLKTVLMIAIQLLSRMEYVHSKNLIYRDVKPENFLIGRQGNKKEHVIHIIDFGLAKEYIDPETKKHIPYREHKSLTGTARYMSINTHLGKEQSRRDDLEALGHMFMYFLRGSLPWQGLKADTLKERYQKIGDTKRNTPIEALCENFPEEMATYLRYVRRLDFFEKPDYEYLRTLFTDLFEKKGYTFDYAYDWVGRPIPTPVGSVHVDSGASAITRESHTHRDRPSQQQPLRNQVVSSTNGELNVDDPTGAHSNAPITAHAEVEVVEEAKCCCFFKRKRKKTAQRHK
Insulin receptor (Homo sapiens), sequence (P06213 28-758 limits assumed): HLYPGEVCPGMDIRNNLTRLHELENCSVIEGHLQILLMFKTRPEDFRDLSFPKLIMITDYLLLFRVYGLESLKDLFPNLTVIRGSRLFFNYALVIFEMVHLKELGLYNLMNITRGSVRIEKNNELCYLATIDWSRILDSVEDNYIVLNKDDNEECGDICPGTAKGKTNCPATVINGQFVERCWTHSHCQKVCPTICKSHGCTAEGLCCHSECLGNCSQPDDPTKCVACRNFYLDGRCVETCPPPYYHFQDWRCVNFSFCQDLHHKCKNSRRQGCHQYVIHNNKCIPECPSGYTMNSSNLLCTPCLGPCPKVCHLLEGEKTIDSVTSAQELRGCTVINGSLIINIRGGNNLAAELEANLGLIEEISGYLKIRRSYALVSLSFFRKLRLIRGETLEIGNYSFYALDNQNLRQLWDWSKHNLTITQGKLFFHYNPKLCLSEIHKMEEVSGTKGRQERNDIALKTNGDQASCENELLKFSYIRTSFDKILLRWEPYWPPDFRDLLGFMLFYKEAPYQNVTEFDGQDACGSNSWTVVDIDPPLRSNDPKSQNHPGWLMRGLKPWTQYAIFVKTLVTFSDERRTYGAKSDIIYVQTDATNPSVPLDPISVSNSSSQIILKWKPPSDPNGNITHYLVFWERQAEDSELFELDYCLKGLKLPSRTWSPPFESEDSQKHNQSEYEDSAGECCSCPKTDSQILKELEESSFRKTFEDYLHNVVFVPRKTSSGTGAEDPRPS
Insulin receptor (Homo sapiens), sequence (P06213 763-1382 limits assumed): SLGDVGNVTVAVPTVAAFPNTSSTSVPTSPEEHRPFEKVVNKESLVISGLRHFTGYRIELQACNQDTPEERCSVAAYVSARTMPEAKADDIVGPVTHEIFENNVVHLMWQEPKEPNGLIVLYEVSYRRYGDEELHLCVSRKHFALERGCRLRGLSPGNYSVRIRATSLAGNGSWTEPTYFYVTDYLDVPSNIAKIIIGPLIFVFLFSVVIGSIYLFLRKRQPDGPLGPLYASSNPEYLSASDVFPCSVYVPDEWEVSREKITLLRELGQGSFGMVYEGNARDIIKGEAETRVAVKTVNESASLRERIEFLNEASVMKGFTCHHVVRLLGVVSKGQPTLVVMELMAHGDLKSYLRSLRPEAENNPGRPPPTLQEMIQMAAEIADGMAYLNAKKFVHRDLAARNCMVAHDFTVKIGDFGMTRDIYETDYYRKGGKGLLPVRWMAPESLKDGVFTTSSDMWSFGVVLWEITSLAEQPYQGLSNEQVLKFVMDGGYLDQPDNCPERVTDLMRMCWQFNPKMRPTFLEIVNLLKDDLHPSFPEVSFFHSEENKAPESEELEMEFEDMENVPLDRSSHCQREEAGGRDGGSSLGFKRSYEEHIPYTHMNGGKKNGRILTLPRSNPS
Phosphatidylinositol 4-phosphate 5-kinase type-1 alpha (Homo sapiens), sequence (Q99755 whole entry, the tested form may be a part): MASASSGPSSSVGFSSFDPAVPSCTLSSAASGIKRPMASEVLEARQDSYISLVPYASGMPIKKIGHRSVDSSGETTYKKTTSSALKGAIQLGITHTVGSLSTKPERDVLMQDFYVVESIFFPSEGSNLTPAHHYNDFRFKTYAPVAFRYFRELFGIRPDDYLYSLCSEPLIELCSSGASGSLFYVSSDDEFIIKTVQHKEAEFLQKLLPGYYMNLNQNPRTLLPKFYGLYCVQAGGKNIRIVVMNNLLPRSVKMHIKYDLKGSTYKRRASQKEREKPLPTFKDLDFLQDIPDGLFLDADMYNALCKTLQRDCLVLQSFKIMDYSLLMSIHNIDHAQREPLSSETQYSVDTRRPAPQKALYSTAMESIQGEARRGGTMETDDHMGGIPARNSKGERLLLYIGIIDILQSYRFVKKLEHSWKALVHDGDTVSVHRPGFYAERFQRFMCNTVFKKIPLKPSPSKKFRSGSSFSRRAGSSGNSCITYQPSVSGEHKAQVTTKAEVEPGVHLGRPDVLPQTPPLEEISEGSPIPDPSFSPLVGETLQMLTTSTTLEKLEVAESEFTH
Calcium/calmodulin-dependent protein kinase type II subunit alpha (Homo sapiens), sequence (Q9UQM7 whole entry): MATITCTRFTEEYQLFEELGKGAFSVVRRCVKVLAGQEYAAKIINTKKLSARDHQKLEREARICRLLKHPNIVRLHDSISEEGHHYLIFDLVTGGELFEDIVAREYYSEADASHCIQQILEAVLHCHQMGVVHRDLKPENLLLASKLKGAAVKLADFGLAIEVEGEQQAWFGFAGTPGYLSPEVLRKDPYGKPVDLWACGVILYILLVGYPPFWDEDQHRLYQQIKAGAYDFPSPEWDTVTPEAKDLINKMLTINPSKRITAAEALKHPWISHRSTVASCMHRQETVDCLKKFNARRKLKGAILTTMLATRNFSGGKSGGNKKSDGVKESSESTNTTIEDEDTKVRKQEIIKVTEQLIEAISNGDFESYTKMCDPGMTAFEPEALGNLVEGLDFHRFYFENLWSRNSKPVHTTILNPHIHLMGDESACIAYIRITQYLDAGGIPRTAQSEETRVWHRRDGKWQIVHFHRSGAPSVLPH

inhibition [1] [%]	inhibition [2] [%]	inhibition [3] [%]	inhibition [4] [%]	inhibition [5] [%]	inhibition [6] [%]	inhibition [7] [%]	inhibition [8] [%]	inhibition [9] [%]	SMILES
< 50	< 50	< 50	< 50	< 50	< 50	85	< 50	< 50	CN1CCN(c2ccc(-c3cnc4c(c3)N(Cc3cc(Cl)ccc3C(F)(F)F)CCN4)cn2)CC1
< 50	< 50	< 50				< 50	< 50	< 50	O=C(O)c1ccc(-c2cnc3c(c2)N(Cc2cc(Cl)ccc2C(F)(F)F)CCN3)cc1
< 50	< 50	< 50				75.5	< 50	84	O=C(c1ccc(-c2cnc3c(c2)N(Cc2cc(Cl)ccc2C(F)(F)F)CCN3)cc1)N1CCC(N2CCCC2)CC1
< 50	< 50	< 50				66.7	< 50	< 50	COC1CCN(C(=O)c2ccc(-c3cnc4c(c3)N(Cc3cc(Cl)ccc3C(F)(F)F)CCN4)cc2)CC1
< 50	< 50	< 50	< 50	< 50	< 50	93	< 50	96	FC(F)(F)c1ccc(Cl)cc1CN1CCNc2ncc(-c3ccnc(N4CCNCC4)c3)cc21
< 50	< 50	< 50	< 50	< 50	< 50	87	< 50	< 50	CC(=O)N1CCN(c2cc(-c3cnc4c(c3)N(Cc3cc(Cl)ccc3C(F)(F)F)CCN4)ccn2)CC1
< 50	< 50	< 50	< 50	< 50	< 50	80.8	< 50	< 50	CN1CCN(c2ccc(-c3cnc4c(c3)N(Cc3cc(F)ccc3F)CCN4)cn2)CC1
< 50	< 50	< 50	< 50	< 50	< 50	< 50	< 50	< 50	CN1CCN(c2ccc(-c3cnc4c(c3)N(Cc3c(F)ccc(F)c3Cl)CCN4)cn2)CC1
< 50	< 50	< 50				< 50	< 50	< 50	O=C(c1ccc(-c2cnc3c(c2)N(Cc2cc(Cl)ccc2C(F)(F)F)CCN3)cc1)N1CCCCC1
< 50	< 50	< 50	< 50	< 50	< 50	87	< 50	< 50	CN1CCN(c2ccc(-c3cnc4c(c3)N(Cc3cc(Cl)ccc3Cl)CCN4)cn2)CC1
